# Data as given in PMC7651632 (RSC Medicinal Chemistry, 2020).
# Entries after “also recorded” stand apart in the source; their conditions may differ.
# What was measured:
# RAW 267.4 macrophages = assay: Cytotoxicity screening against RAW267.4 macrophages; type: cell-based, Mus musculus
# Procedure, shortened: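 Only compounds retained after the axenic amastigote dose-response screen were tested. Host RAW 267.4 macrophages were used. […] Selectivity index is macrophage ED50 divided by axenic amastigote ED50.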
# [1] = system: L. mexicana amastigotes within macrophage host (RAW 267.4); assay: Infected cell assay: screening against infected macrophages; type: cell-based, Leishmania mexicana; settings: 24 h
# [2] = system: L. mexicana axenic amastigotes; assay: Primary screen against axenic amastigotes, single concentration; type: cell-based, Leishmania mexicana; settings: 50 μM, in duplicate, inhibition of amastigote proliferation
# Procedure, shortened: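 Run in a 96-well format against mammalian-stage L. mexicana axenic amastigotes. Each test compound was tested at a single 50 μM in duplicate, with inhibition of amastigote proliferation as the read-out. Amphotericin B served as positive control, and plate robustness was judged by Z′ factor.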
# [3] = system: axenic L. mexicana amastigotes; assay: Secondary dose response screen against axenic amastigotes; type: cell-based, Leishmania mexicana; settings: 50 µM to 0.21 µM, 24 h + 24 h alamarBlue, 33 °C
Structure (SMILES),% inhibition Primary screen [2],further results
"CC1(C)CC[C@]2(C(=O)O)CC[C@]3(C)C(=CC[C@@H]4[C@@]5(C)CC[C@H](OC(=O)CCC(=O)O)[C@@](C)(COC(=O)CCC(=O)O)[C@@H]5CC[C@]43C)[C@@H]2C1 [IVL-1, hederagenin disuccinate]",–,"SI - selectivity index, RAW ED50/AMA ED50 (RAW 267.4 macrophages; RAW 267.4 macrophages versus axenic L. mexicana amastigotes): > 43.5; RAW ED50 - effective dose to kill 50% of host macrophage (RAW 267.4) (RAW 267.4 macrophages; toxicity study, 100 µM to 0.41 µM, 24 h): >100 µM; InMAC ED50 - effective dose to kill 50% of amastigotes within macrophage host (RAW 267.4) [1]: not active"
"CC1(C)CC[C@]2(C(=O)O)CC[C@]3(C)C(=CC[C@@H]4[C@@]5(C)CC[C@H](O)[C@@](C)(CO)[C@@H]5CC[C@]43C)[C@@H]2C1 [IVL-7, hederagenin]",< 95%,–
"CC1(C)CC[C@]2(C(=O)O)CC[C@]3(C)C(=CC[C@@H]4[C@@]5(C)CC[C@H](O)C(C)(C)[C@@H]5CC[C@]43C)[C@@H]2C1 [IVL-8, Oleanolic acid]",fell below the threshold; also recorded: deselected,–
"CC1(C)CC[C@]2(C(=O)O)CC[C@]3(C)C(=CCC4[C@@]5(C)CC[C@H](O[C@@H]6O[C@H](CO)[C@@H](O)[C@H](O)[C@H]6O[C@@H]6O[C@H](CO)[C@@H](O)[C@H](O)[C@H]6O)[C@@](C)(CO)C5CC[C@]43C)[C@@H]2C1 (some centres unmarked) [IVL-14, hederoside F]",fell below the threshold; also recorded: did not reach this cut-off,–
"C[C@@H]1O[C@@H](O[C@H]2[C@H](O)[C@@H](O)[C@H](OC[C@H]3O[C@@H](OC(=O)[C@]45CCC(C)(C)C[C@H]4C4=CC[C@@H]6[C@@]7(C)CC[C@H](O[C@@H]8OC[C@H](O)[C@H](O)[C@H]8O)[C@@](C)(CO)[C@@H]7CC[C@@]6(C)[C@]4(C)CC5)[C@H](O)[C@@H](O)[C@@H]3O)O[C@@H]2CO)[C@H](O)[C@H](O)[C@H]1O [IVL-15, hederacoside D]",inactive,–
"CC1(C)CC[C@]2(CO)CC[C@]3(C)C(=CC[C@@H]4[C@@]5(C)CC[C@@H]6O[C@H]([C@H](O)[C@@H](O)[C@@H](O)CO)OC[C@@]6(C)[C@@H]5CC[C@]43C)[C@@H]2C1 [IVL-80, Anemoclemoside A2]",–,AMA ED50 - effective dose to kill 50% of axenic L. mexicana amastigotes [3]: >50 µM
